Measured values reported in ChEMBL document CHEMBL1153798, “Substituted tetrahydroquinolines as potent allosteric inhibitors of reverse transcriptase and its key mutants” (Bioorg Med Chem Lett, 2009).

Tests used:
[1] = test system: Human immunodeficiency virus 1; test: Antiviral activity against HIV1 3B infected human MT4 cells assessed as drug level required for 95% inhibition in the presence of 10% fetal bovine serum; type: functional
In short: (§1)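 Spread assay: MT-4 human T-lymphoid cells in RPMI 1640 with either 10% FBS or 50% NHS; CIC95 taken as the concentration blocking >95% of virus spread. Wild-type virus H9IIIB or R8 as stated per line. Geometric mean of at least two determinations, individual values within 25% of the mean.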

[2] = Inhibition of HIV1 reverse transcriptase K103 mutant
[3] = test system: Human immunodeficiency virus 1; test: Antiviral activity against HIV1 3B infected human MT4 cells assessed as drug level required for 95% inhibition in the presence of 50% normal human serum; type: functional; in short: as §1
Canis familiaris = test: Hepatic clearance in Beagle dog at 1 mg/kg, po and 0.5 mg/kg, iv; type: ADME, organism-based, Canis lupus familiaris, Liver; settings: in vivo
In short: (§2)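 Beagle dogs (n = 2) dosed singly, po 1 mg/kg and iv 0.5 mg/kg; iv cassette co-administered with other analogues at 0.125 mg/kg. Interanimal variability below 20%.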

Rattus norvegicus [4] = test: Hepatic clearance in rat at 10 mg/kg, po and 2 mg/kg, iv; settings: in vivo
[5] = Half life in Sprague-Dawley rat at 10 mg/kg, po and 2 mg/kg, iv; type: ADME, organism-based; settings: in vivo
[6] = Half life in Beagle dog at 1 mg/kg, po and 0.5 mg/kg, iv; type: ADME, organism-based, Canis lupus familiaris; settings: in vivo; in short: as §2
[7] = test system: Human immunodeficiency virus 1; test: Ratio of IC50 for HIV1 carrying reverse transcriptase K103N/Y181C mutant to IC50 for wild type HIV1 in the presence of 40% normal human serum; type: functional
[8] = test system: Human immunodeficiency virus 1; test: Antiviral activity against HIV1 carrying reverse transcriptase K103N/V179E mutant infected human MT4 cells by phenoscreen assay in the presence of 40 percent normal human serum; type: functional, organism-based; settings: Human immunodeficiency virus 1, MT4
In short: (§3)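 Phenotypic recombinant-virus assay (Phenoscreen, Monogram Bioscience), run with 40% normal human serum present. IC50 is the compound concentration in cell culture that inhibits viral replication by 50%.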

[9] = test system: Human immunodeficiency virus 1; test: Antiviral activity against HIV1 carrying reverse transcriptase […]/G190A mutant infected human MT4 cells in the presence of 40 percent normal human serum; type: functional; in short: as §3
[10] = test system: Human immunodeficiency virus 1; test: Ratio of IC50 for HIV1 carrying reverse transcriptase […]/ Y181C/G190A mutant to IC50 for wild type HIV1 in the presence of 40% normal human serum; type: functional
[11] = test system: Human immunodeficiency virus 1; test: Antiviral activity against HIV1 carrying reverse transcriptase K103N mutant infected human MT4 cells by phenoscreen assay in the presence of 40 percent normal human serum; type: functional, organism-based; settings: Human immunodeficiency virus 1, MT4; in short: as §3
[12] = Activity of CYP3A4 in rat hepatocytes assessed as oxidation of tetrahydroquinoline ring; type: ADME, cell-based, Hepatocyte
[13] = test system: Human immunodeficiency virus 1; test: Antiviral activity against HIV1 carrying reverse transcriptase K101E/G190A mutant infected human MT4 cells by phenoscreen assay in the presence of 40 percent normal human serum; settings: Human immunodeficiency virus 1, MT4
[14] = test system: Human immunodeficiency virus 1; test: Ratio of IC50 for HIV1 carrying reverse transcriptase G190A mutant to IC50 for wild type HIV1 in the presence of 40% normal human serum; type: functional
[15] = test system: Human immunodeficiency virus 1; test: Antiviral activity against HIV1 carrying reverse transcriptase Y181C mutant infected human MT4 cells by phenoscreen assay in the presence of 40 percent normal human serum; type: functional, organism-based; settings: Human immunodeficiency virus 1, MT4; in short: as §3
[16] = test system: Human immunodeficiency virus 1; test: Ratio of IC50 for HIV1 carrying reverse transcriptase K103N/V179E mutant to IC50 for wild type HIV1 in the presence of 40% normal human serum; type: functional
[17] = Activity of CYP3A4 in rat plasma assessed as oxidation of tetrahydroquinoline ring; type: ADME, cell-free
[18] = test system: Human immunodeficiency virus 1; test: Antiviral activity against HIV1 carrying reverse transcriptase G190A mutant infected human MT4 cells by phenoscreen assay in the presence of 40 percent normal human serum; settings: Human immunodeficiency virus 1, MT4
[19] = Oral bioavailability in Beagle dog at 1 mg/kg; type: ADME, organism-based, Canis lupus familiaris; settings: in vivo; in short: as §2
[20] = Activity of CYP3A4 in rat bile assessed as oxidation of tetrahydroquinoline ring; type: ADME
[21] = test system: Human immunodeficiency virus 1; test: Antiviral activity against HIV1 carrying reverse transcriptase Y181C/G190A mutant infected human MT4 cells by phenoscreen assay in the presence of 40 percent normal human serum; type: functional, organism-based; settings: Human immunodeficiency virus 1, MT4; in short: as §3
[22] = test system: Human immunodeficiency virus 1; test: Ratio of IC50 for HIV1 carrying reverse transcriptase Y188L mutant to IC50 for wild type HIV1 in the presence of 40% normal human serum; type: functional
Rattus norvegicus [23] = test: Hepatic clearance in Sprague-Dawley rat at 10 mg/kg, po and 2 mg/kg, iv; type: ADME, organism-based, Liver; settings: in vivo
[24] = test system: Human immunodeficiency virus 1; test: Antiviral activity against HIV1 carrying reverse transcriptase Y188L mutant infected human MT4 cells by phenoscreen assay in the presence of 40 percent normal human serum; type: functional, organism-based; settings: Human immunodeficiency virus 1, MT4; in short: as §3
[25] = test system: Human immunodeficiency virus 1; test: Antiviral activity against HIV1 carrying reverse transcriptase K103N/G190A mutant infected human MT4 cells by phenoscreen assay in the presence of 40 percent normal human serum; type: functional, organism-based; settings: Human immunodeficiency virus 1, MT4; in short: as §3
[26] = test system: Human immunodeficiency virus 1; test: Ratio of IC50 for HIV1 carrying reverse transcriptase K103N mutant to IC50 for wild type HIV1 in the presence of 40% normal human serum; type: functional
[27] = test system: Human immunodeficiency virus 1; test: Antiviral activity against HIV1 R8 infected human MT4 cells assessed as drug level required for 95% inhibition in the presence of 50% normal human serum; type: functional; in short: as §1
[28] = test system: Human immunodeficiency virus 1; test: Ratio of IC50 for HIV1 carrying reverse transcriptase G190S mutant to IC50 for wild type HIV1 in the presence of 40% normal human serum; type: functional
[29] = test system: Human immunodeficiency virus 1; test: Antiviral activity against HIV1 carrying reverse transcriptase V106A/G190A/F227L mutant infected human MT4 cells by phenoscreen assay in the presence of 40 percent normal human serum; type: functional, organism-based; settings: Human immunodeficiency virus 1, MT4; in short: as §3
[30] = test system: Human immunodeficiency virus 1; test: Antiviral activity against HIV1 carrying reverse transcriptase K103N/ Y181C/G190A mutant infected human MT4 cells by phenoscreen assay in the presence of 40 percent normal human serum; type: functional, organism-based; settings: Human immunodeficiency virus 1, MT4; in short: as §3
[31] = Volume of distribution in Beagle dog at 1 mg/kg, po and 0.5 mg/kg, iv; type: ADME, organism-based, Canis lupus familiaris; settings: in vivo, read-out: Vdss; in short: as §2
[32] = test system: Human immunodeficiency virus 1; test: Antiviral activity against HIV1 infected human MT4 cells by phenoscreen assay in the presence of 40 percent normal human serum; type: functional, organism-based; settings: Human immunodeficiency virus 1, MT4
[33] = test system: Human immunodeficiency virus 1; test: Antiviral activity against HIV1 carrying reverse transcriptase K101E/ Y181C/G190A mutant infected human MT4 cells by phenoscreen assay in the presence of 40 percent normal human serum; settings: Human immunodeficiency virus 1, MT4
[34] = test system: Human immunodeficiency virus 1; test: Ratio of IC50 for HIV1 carrying reverse transcriptase V106A/G190A/F227L mutant to IC50 for wild type HIV1 in the presence of 40% normal human serum; type: functional
[35] = test system: Human immunodeficiency virus 1; test: Ratio of IC50 for HIV1 carrying reverse transcriptase Y181C mutant to IC50 for wild type HIV1 in the presence of 40% normal human serum; type: functional
[36] = Activity of CYP3A4 in rat liver microsomes assessed as oxidation of tetrahydroquinoline ring; type: ADME, Microsome
[37] = test system: Human immunodeficiency virus 1; test: Ratio of IC50 for HIV1 carrying reverse transcriptase K103N/P225H mutant to IC50 for wild type HIV1 in the presence of 40% normal human serum; type: functional
[38] = test system: Human immunodeficiency virus 1; test: Antiviral activity against HIV1 carrying reverse transcriptase K103N/P225H mutant infected human MT4 cells by phenoscreen assay in the presence of 40 percent normal human serum; type: functional, organism-based; settings: Human immunodeficiency virus 1, MT4; in short: as §3
[39] = test system: Human immunodeficiency virus 1; test: Ratio of IC50 for HIV1 carrying reverse transcriptase Y181C/G190A mutant to IC50 for wild type HIV1 in the presence of 40% normal human serum; type: functional
[40] = test system: Human immunodeficiency virus 1; test: Antiviral activity against HIV1 R8 infected human MT4 cells assessed as drug level required for 95% inhibition in the presence of 10% fetal bovine serum; type: functional; in short: as §1
[41] = test system: Human immunodeficiency virus 1; test: Ratio of IC50 for HIV1 carrying reverse transcriptase […]/G190A mutant to IC50 for wild type HIV1 in the presence of 40% normal human serum; type: functional
[42] = test system: Human immunodeficiency virus 1; test: Antiviral activity against HIV1 carrying reverse transcriptase K103N/Y181C mutant infected human MT4 cells by phenoscreen assay in the presence of 40 percent normal human serum; type: functional, organism-based; settings: Human immunodeficiency virus 1, MT4; in short: as §3
[43] = test system: Human immunodeficiency virus 1; test: Antiviral activity against HIV1 carrying reverse transcriptase […] mutant infected human MT4 cells by phenoscreen assay in the presence of 40 percent normal human serum; type: functional, organism-based; settings: Human immunodeficiency virus 1, MT4; in short: as §3
[44] = test system: Human immunodeficiency virus 1; test: Ratio of IC50 for HIV1 carrying reverse transcriptase K103N/G190A mutant to IC50 for wild type HIV1 in the presence of 40% normal human serum; type: functional
[45] = test system: Human immunodeficiency virus 1; test: Antiviral activity against HIV1 carrying reverse transcriptase G190S mutant infected human MT4 cells by phenoscreen assay in the presence of 40 percent normal human serum; settings: Human immunodeficiency virus 1, MT4
[46] = test system: Human immunodeficiency virus 1; test: Ratio of IC50 for HIV1 carrying reverse transcriptase […] mutant to IC50 for wild type HIV1 in the presence of 40% normal human serum; type: functional

Compound `NS(=O)(=O)c1ccc(NC(=O)CSC(=O)N2CCCc3cccc(Cl)c32)c(Cl)c1` has an ID95 [1] of 23 nM, an IC50 [2] of 4 nM and an ID95 [3] of 47 nM.
For `NS(=O)(=O)c1ccc(NC(=O)C2CC2C(=O)N2CCCc3cc(Cl)cc(Cl)c32)c(Cl)c1` (single isomer, unassigned; 16), the Activity [1] was 176 nM, the CL (Canis familiaris) was 14 mL/min/kg and the CL (Rattus norvegicus [4]) was 22 mL/min/kg. It also gave a half-life [5] of 30 min, a half-life [6] of 78 min and an IC50 [2] of 18 nM. It also gave an Activity [3] of 304 nM.
For `NS(=O)(=O)c1ccc(NC(=O)CSC(=O)N2CCCc3cc(Cl)cc(Cl)c32)c(Cl)c1`, the “fold change (FC)” value [7] was 53.5, the IC50 [8] was 2.2 nM and the ID95 [1] was 13 nM. For the same compound, the fold change (FC) [9] was 94.3, the “fold change (FC)” value [10] was >833 and the IC50 [11] was 0.9 nM. For the same compound, the Activity [12] was “Active”, the IC50 [13] was 113 nM and the “fold change (FC)” value [14] was 10.1. The IC50 [15] was 16.8 nM, the half-life [5] was 24 min and the “fold change (FC)” value [16] was 1.8. The Activity [17] was “Active”, the IC50 [18] was 12.1 nM and the bioavailability [19] was 30%. The half-life [6] was 294 min, the Activity [20] was “Active” and the IC50 [21] was 327 nM. The “fold change (FC)” value [22] was >833, the CL (Rattus norvegicus [23]) was 109 mL/min/kg and the IC50 [24] was > 1000 nM. The IC50 [25] was 8.2 nM, the “fold change (FC)” value [26] was 0.8 and the Activity [27] was 33 nM. The “fold change (FC)” value [28] was 51.6, the IC50 [29] was > 1000 nM and the IC50 [30] was > 1000 nM. The Vd [31] was 5 L/kg, the IC50 [32] was 1.2 nM and the ID95 [3] was 40 nM. The IC50 [33] was > 1000 nM, the “fold change (FC)” value [34] was >833 and the “fold change (FC)” value [35] was 14. For the same compound, the Activity [36] was “Active”, the “fold change (FC)” value [37] was 2.7 and the IC50 [38] was 3.2 nM. The “fold change (FC)” value [39] was 272.5, the Activity [40] was 18 nM and the “fold change (FC)” value [41] was 94.3. For the same compound, the IC50 [42] was 64.2 nM, the IC50 [43] was 5.5 nM and the “fold change (FC)” value [44] was 6.8. The IC50 [45] was 61.9 nM and the “fold change (FC)” value [46] was 4.6.
With `O=C(CSC(=O)N1CCCc2cc(Cl)cc(Cl)c21)Nc1ccccc1Cl` the ID95 [1] was 125 nM and the ID95 [3] was 406 nM.
